In ChEMBL document CHEMBL5107945, “Synthesis and biological evaluation of bergenin derivatives as new immunosuppressants” (RSC Med Chem, 2021):

Legend:
[1] = Inhibition of ConA-induced proliferation of BALB/c mouse splenocyte at 10 uM incubated for 48 hrs by CCK-8 assay relative to control; assay type: functional
In short: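 Male BALB/c mouse splenocytes (6–8 weeks; red cells lysed with 0.84% NH4Cl), 5 × 10^5 cells/well in RPMI-1640 with 10% FBS and pen/strep, were stimulated with 5 μg/mL Con A with or without 10 μM compound for 48 h at 37 °C, 5% CO2. CCK-8 was added for 3 h and OD450 read. Inhibition was calculated against Con A-only wells; means ± SEM, ≥3 independent experiments.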

[2] = Inhibition of ConA-induced proliferation of BALB/c mouse splenocyte incubated for 48 hrs by CCK-8 assay relative to control; assay type: functional, cell-based
In short: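 IC50 was measured only for compounds giving over 50% inhibition at 10 μM. Con A (5 μg/mL)-stimulated male BALB/c splenocytes, 5 × 10^5 cells/well in RPMI-1640/10% FBS, were cultured 48 h at 37 °C, 5% CO2. Read-out was CCK-8, 3 h incubation, OD450. IC50 came from at least three independent tests.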

[3] = Inhibition of ConA-induced IFN-gamma secretion in BALB/c mouse splenocyte at 10 uM incubated for 48 hrs by ELISA relative to control; assay type: functional
In short: (§1)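 Male BALB/c splenocytes, 5 × 10^5 cells/well, were treated with Con A (5 μg/mL) plus compound at 5 or 10 μM for 48 h at 37 °C, 5% CO2. Plates were spun at 4 °C, 1500 rpm, 5 min. Cell-free supernatant IFN-γ or IL-4 was measured by capture-antibody ELISA. Inhibition was calculated against Con A-only wells; means ± SEM, ≥3 independent experiments.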

[4] = Inhibition of ConA-induced IL-4 secretion in BALB/c mouse splenocyte at 10 uM incubated for 48 hrs by ELISA relative to control; assay type: functional; in short: as §1
[5] = Cytotoxicity against human Jurkat cells assessed as reduction in cell viability incubated for 48 hrs by CCK-8 assay; assay type: toxicity, cell-based
In short: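 Human Jurkat T-leukemia cells in RPMI-1640 with 10% FBS and pen/strep, 2.5 × 10^4 cells/well, were exposed to serially diluted compound at 37 °C for 48 h. Viability was read by CCK-8 (3 h, OD450). IC50 is the concentration reducing viability to 50%.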

[6] = Selectivity index, ratio of IC50 for cytotoxicity against human Jurkat cells to IC50 for inhibition of ConA-induced proliferation of BALB/c mouse splenocyte; assay type: toxicity, cell-based; settings: mouse (splenocytes), ConA-stimulated mouse splenocytes, read-out: Ratio IC50
In short: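 Ratio of Jurkat IC50 to splenocyte IC50. Jurkat: 2.5 × 10^4 cells/well, serial dilutions, 48 h, 37 °C, CCK-8 viability. Splenocytes: BALB/c cells, 5 × 10^5/well, with 5 μg/mL Con A, 48 h, 37 °C, 5% CO2, CCK-8 read at OD450.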

[7] = Inhibition of ConA-induced proliferation of BALB/c mouse splenocyte at 1 uM incubated for 48 hrs by CCK-8 assay relative to control; assay type: functional
In short: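 Positive-control condition: cyclosporine A at 1 μM in the same Con A (5 μg/mL)-stimulated BALB/c splenocyte culture, 5 × 10^5 cells/well, 48 h at 37 °C, 5% CO2. Proliferation was read by CCK-8 (3 h, OD450) against Con A-only wells.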

Row | Structure (SMILES) | inhibition at 10 µM [1] [%] | IC50 [2] [µM] | inhibition at 10 µM [3] [%] | inhibition at 10 µM [4] [%] | IC50 at 48 h [5] [µM] | selectivity ratio [6] | inhibition at 1 µM [7] [%]
1 | CCCCCOc1cc2c(c(OCCCCC)c1OC)[C@@H]1O[C@H](CO)[C@@H](O)[C@H](O)[C@H]1OC2=O | 5.4 | – | – | – | – | – | –
2 | CCCCCCCOc1cc2c(c(OCCCCCCC)c1OC)[C@@H]1O[C@H](CO)[C@@H](O)[C@H](O)[C@H]1OC2=O | 99 | 7.21 | 102 | 98.6 | 4.18 | – | –
3 | CCCCOc1cc2c(c(OCCCC)c1OC)[C@@H]1O[C@H](CO)[C@@H](O)[C@H](O)[C@H]1OC2=O | -9.27 | – | – | – | – | – | –
4 | CCCCCCCCOc1cc2c(c(OCCCCCCCC)c1OC)[C@@H]1O[C@H](CO)[C@@H](O)[C@H](O)[C@H]1OC2=O | -21.5 | – | – | – | – | – | –
5 | COc1c(OCc2ccccc2)cc2c(c1OCc1ccccc1)[C@@H]1O[C@H](CO)[C@@H](O)[C@H](O)[C@H]1OC2=O | -5.95 | – | – | – | – | – | –
6 | CCCCCCCCCCOc1cc2c(c(OCCCCCCCCCC)c1OC)[C@@H]1O[C@H](CO)[C@@H](O)[C@H](O)[C@H]1OC2=O | 15.4 | – | – | – | – | – | –
7 | COc1c(OCc2ccccc2)cc2c(c1OCc1ccccc1)[C@@H]1O[C@@H]3CO[C@@H](c4ccccc4)O[C@H]3[C@H](NS(C)(=O)=O)[C@H]1OC2=O | 84.9 | 5.39 | 71.1 | 67.5 | 33.1 | 6 | –
8 | COc1c(OCc2ccccc2)cc2c(c1OCc1ccccc1)[C@@H]1O[C@@H]3CO[C@@H](c4ccccc4)O[C@H]3[C@H](N)[C@H]1OC2=O | 72.6 | 8.19 | 48.4 | 8.7 | 39.3 | – | –
9 | COc1c(OCc2ccccc2)cc2c(c1OCc1ccccc1)[C@@H]1O[C@@H]3CO[C@@H](c4ccccc4)O[C@H]3[C@@H](O)[C@H]1OC2=O | 11.2 | – | – | – | – | – | –
10 | COc1c(OCc2ccccc2)cc2c(c1OCc1ccccc1)[C@@H]1O[C@@H]3CO[C@@H](c4ccccc4)O[C@H]3[C@@H](OS(=O)(=O)C(F)(F)F)[C@H]1OC2=O | 75.9 | 8.05 | 68.6 | 63.1 | 44.2 | – | –
11 | CCCCCCCOc1cc2c(c(OCCCCCCC)c1OC)[C@@H]1O[C@H](CO)[C@@H](OCc3ccccc3)[C@H](O)[C@H]1OC2=O | 69.8 | 10.6 | 51.3 | 51.4 | 16.1 | – | –
12 | CCCCCCCOc1cc2c(c(OCCCCCCC)c1OC)[C@@H]1O[C@H](COCc3ccccc3)[C@@H](O)[C@H](O)[C@H]1OC2=O | 99.4 | 7.66 | 99.6 | 95.9 | 10.1 | – | –
13 | CCCCCCCOc1cc2c(c(OCCCCCCC)c1OC)[C@@H]1O[C@@H]3CO[C@@H](c4ccccc4)O[C@H]3[C@H](O)[C@H]1OC2=O | -6.83 | – | – | – | – | – | –
14 | CCCCCCOc1cc2c(c(OCCCCCC)c1OC)[C@@H]1O[C@H](CO)[C@@H](O)[C@H](O)[C@H]1OC2=O | 98.1 | 8.16 | 67.4 | 61.9 | 5.21 | – | –
15 | COc1c(OCc2ccccc2)cc2c(c1OCc1ccccc1)[C@@H]1O[C@@H]3CO[C@@H](c4ccccc4)O[C@H]3[C@H](OS(=O)(=O)C(F)(F)F)[C@H]1OC2=O | -1.62 | – | – | – | – | – | –
16 | COc1c(OCc2ccccc2)cc2c(c1OCc1ccccc1)[C@@H]1O[C@@H]3CO[C@@H](c4ccccc4)O[C@H]3[C@H](N=[N+]=[N-])[C@H]1OC2=O | -2.26 | – | – | – | – | – | –
17 | COc1c(O)cc2c(c1O)[C@@H]1O[C@@H]3CO[C@@H](c4ccccc4)O[C@H]3[C@H](O)[C@H]1OC2=O | -3.78 | – | – | – | – | – | –
18 | COc1c(OCc2ccccc2)cc2c(c1OCc1ccccc1)[C@@H]1O[C@@H]3CO[C@@H](c4ccccc4)O[C@H]3[C@H](O)[C@H]1OC2=O | 91.4 | 3.52 | 71 | 76.9 | 21 | 5.96 | –
19 | COc1c(O)cc2c(c1O)[C@@H]1O[C@H](CO)[C@@H](O)[C@H](O)[C@H]1OC2=O [BERGENIN] | 11.7 | – | -6.2 | 18.3 | – | – | –
20 | C[C@H]1C[C@H]2[C@@H]3CCC4=CC(=O)C=C[C@]4(C)[C@@]3(F)[C@@H](O)C[C@]2(C)[C@@]1(O)C(=O)CO [BETAMETHASONE] | 89.6 | – | 99.3 | 96.9 | – | – | –
21 | C/C=C/C[C@@H](C)[C@@H](O)[C@H]1C(=O)N[C@@H](CC)C(=O)N(C)CC(=O)N(C)[C@@H](CC(C)C)C(=O)N[C@@H](C(C)C)C(=O)N(C)[C@@H](CC(C)C)C(=O)N[C@@H](C)C(=O)N[C@H](C)C(=O)N(C)[C@@H](CC(C)C)C(=O)N(C)[C@@H](CC(C)C)C(=O)N(C)[C@@H](C(C)C)C(=O)N1C [CYCLOSPORINE] | – | – | – | – | – | – | 93.5
